# Screens: PubChem, Columbia University Molecular Screening Center
# This excerpt belongs to a sample that is enriched for hits.
# INS promoter act: TRM-6 insulin promoter activation. TRM-6 cells (human fetal islet line), insulin promoter eGFP reporter, imaging; plate-scaled: unstimulated 0, stimulated control 100. activation, % at 2 µM. 0.81% of 130,000 active;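 active = activation at 2 µM above a set limit, confirmed on inspection of the cell images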;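 note: share of cells whose green reporter signal exceeds an intensity cutoff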
#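 Material: TRM-6 insulin promoter–eGFP reporter cells. Buffer or medium: Low-glucose (5.5 mM) medium with tamoxifen. Probe or stimulus: tamoxifen at 0.75 µM added at seeding for reporter induction. Times: tamoxifen pre-incubation 15 h overnight, then compound exposure 48 h at 37 °C. Detection: high-content imaging of fixed cells with Hoechst nuclear stain.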
# * hit, by the source's call.
SMILES,INS promoter act
c1ccc(-c2ccc(-c3cnc4n3CCCCC4)cc2)cc1,-6.5
Cc1cc(N2C(=O)CC(N3CCN(c4ccc(C(=O)c5cccs5)cc4)CC3)C2=O)no1 (centres undefined),437.5*
O=C(Nc1ccccc1C(=O)NCCc1ccccc1)c1ccco1,0.0
COc1ccc(-c2nc3c(c(=O)n(C)c(=O)n3C)n2CC2CC(c3ccccc3)=NO2)cc1OC (centres undefined),-40.9
COc1cccc(/C=C2\C(=O)C(=O)c3ccccc32)c1,177.8*
CCOC(=O)N1CCN(C(=O)CSc2ccc(-c3ccc(OC)cc3)nn2)CC1,2.9
COc1ccc(CNC(=O)C(c2ccco2)N(C(=O)c2ccccn2)c2ccccc2)cc1 (centres undefined),-7.1
COc1ccc(OC)c(NC(=O)CN2CCC(C(=O)c3ccc(C)cc3)CC2)c1,-83.3
O=C(c1ccc2ccccc2n1)N1CCN(c2ccccc2O)CC1,2.7
Cc1ccccc1C1CC(=O)NC2=C1C(=O)CCC2 (centres undefined),-9.1
CCCCC(=O)Nc1ncc2c(n1)CC(C)(C)CC2=O,-5.6
COC(C(=O)NC(C(C)C)C(C)C)c1ccccc1 (centres undefined),0.0
C=CCN1C(=O)c2cccc3c(N4CCCCC4)ccc(c23)C1=O,669.2*
O=C(CSc1nc2ccccc2o1)Nc1ccc(N2CCOCC2)cc1,0.0
CC(=O)OC(C(=O)Nc1ccccc1C)C(OC(C)=O)C(OC(C)=O)C(OC(C)=O)C(=O)Nc1ccccc1C (centres undefined),206.3
N#Cc1c(NC(=O)c2cccnc2)sc2c1CCC2,6.5
CCCS(=O)(=O)c1c(S(=O)(=O)CCC)c2c(C)cccn2c1C(N)=O,-85.7
COc1ccc(C(=O)/C=C/c2ccc(OC)c(Cn3nnc4ccccc43)c2)cc1,-7.9
COc1ccc(C)cc1N(C(=O)c1ccccc1F)c1nc2ccccc2s1,3.1
C=CCOc1c(Br)cc(/C=N/Nc2ccc(C(=O)O)cc2)cc1OCC,106.7
O=S(=O)([O-])CCC[n+]1c(/C=C\Nc2ccccc2)oc2ccc(-c3ccccc3)cc21,376.2*
COc1cccc(-n2c(Cn3nc(C(F)(F)F)cc3C)n[nH]c2=S)c1,-4.8
O=C(/C=C/c1ccccc1Cl)NCCc1ccc(F)cc1,2.6
Cc1cc(C)n(C2CC(=O)N(c3ccccc3)C2=O)n1 (centres undefined),7.7
CCC(C)(C)NC(=O)C(c1ccc(OC)cc1)N(Cc1cccs1)C(=O)CCC(=O)Nc1cc(C)on1 (centres undefined),600.0*
SMILES,INS promoter act
COc1ccc(OC)c(NC(=O)CNC(=O)Cn2c(C)cc3ccccc3c2=O)c1,-9.7
CCN(CC)CCn1c(N)cc(=O)[nH]c1=O,0.0
COc1ccc(C)cc1NC(=O)CSc1nnc(COc2ccc(Cl)cc2)n1Cc1ccco1,141.7*
NC(=S)Nn1c(-c2ccccc2)nc2ccccc2c1=O,2.8
CC1=C(C(=O)c2ccccc2)C(c2ccc(OC(F)F)cc2)NC(=S)N1 (centres undefined),0.0
Cc1cc(NC(=O)CCC(=O)N(Cc2cccs2)C(C(=O)NC2CCCC2)c2cccnc2)no1 (centres undefined),-2.8
CC(=O)Nc1ccc(S(=O)(=O)NC(C)C(=O)NCCc2ccc(F)cc2)cc1 (centres undefined),123.1
CCCCNC(=O)C1CC(c2c(Cl)cccc2Cl)=NO1 (centres undefined),8.9
Cc1nn(C)c(Cl)c1C(=O)NCC(=O)NCc1ccccc1,0.0
CC1CCN(C(=O)C2CCN(CC(C)c3ccccc3)CC2)CC1 (centres undefined),368.4
CC(C)[C@@H]1NC(=O)c2cc([N+](=O)[O-])cc(I)c2NCCCC[C@@H](C(=O)NC(CC(=O)O)C(N)=O)NC(=O)[C@H](CO)NC1=O (some centres undefined),9.1
O/N=C/c1ccccc1Oc1ccccc1,3.3
CC(C)CC(=O)Nc1ccccc1-c1nnn(CC(=O)N2CCc3ccccc3C2)n1,2.7
Clc1ccc(-c2nc(N3CCCCC3)nc3ccccc23)cc1,4.8
CN(C)c1nc(N)nc(CSc2nnnn2-c2ccc(F)cc2)n1,7.7
O=C(COc1ccc([N+](=O)[O-])cc1)N/N=C/c1cc([N+](=O)[O-])ccc1N1CCOCC1,148.4
Cn1nc(C(=O)NCc2ccccn2)c2ccccc2c1=O,-20.0
OCCCc1n[nH]c(=S)n1-c1ccccc1,-6.7
CCOCCCNc1nc2c(C)cccn2c(=O)c1/C=C1\SC(=S)N(CC(C)C)C1=O,222.6*
CCNc1nc(NCC)n2c(SC(C(=O)Nc3cc(Cl)cc(Cl)c3)c3ccccc3)nnc2n1 (centres undefined),-3.2
COC(=O)c1cn(C(=O)c2cccc(C)c2)c2ccccc12,483.3*
COc1ccc(/C=N/NC(=O)CCNc2n[nH]c(=O)[nH]c2=O)c(OC)c1,-2.7
Cc1ccc(OCC(=O)Nc2cc(S(=O)(=O)N3CCCCC3)ccc2C)c([N+](=O)[O-])n1,-9.7
CCOC(=O)Cc1csc(/N=C/c2c(O)n(-c3ccc(C)c(C)c3)c(=O)c3ccccc23)n1,5.9
O=C(CSc1nnc(Cc2cccs2)n1Cc1ccco1)Nc1cc(Cl)cc(Cl)c1,0.0
SMILES,INS promoter act
Cn1c(=O)c2c(SCCN3CCOCC3)nc(C3CCCC3)nc2n(C)c1=O,-9.1
COc1ccc(CCNC(=O)c2ccc(-c3ccc([N+](=O)[O-])cc3Cl)o2)cc1,-100.0
CCC(c1nnnn1C1CCCC1)N1CCN(c2cccc(OC)c2)CC1 (centres undefined),7.7
Cc1cc(S(=O)(=O)Nc2ccc(F)cc2)c(C)s1,-7.1
COC(=O)CN1C(=S)N(Cc2ccccc2)C(=O)C1CC(=O)Nc1ccc(OC)cc1 (centres undefined),-80.0
CCOc1cc(CNCCO)cc(Br)c1OCc1ccc(Cl)cc1Cl,8.3
CCOC(=O)c1c(-c2ccncc2)csc1N,460.0*
CC(=O)c1cn(CC(=O)NCc2cccnc2)c2ccccc12,5.3
CC(Oc1ccc(C(=O)NCCc2ccccc2)cc1)C(=O)O (centres undefined),0.0
CCCc1cc(-n2cnc3ccccc32)n2c(nc3ccccc32)c1C#N,75.9*
Cc1cc(=O)n2[nH]c(C(=O)O)nc2n1,76.7*
Cn1cc(/C=C2/SC(=O)N(CC(=O)Nc3ccc4c(c3)OCO4)C2=O)c2ccccc21,3.6
Nc1cc(C(=O)O)c(Oc2ccc(Cl)cc2Cl)cc1C(=O)O,-66.7
Cc1cc(NC(=O)c2sccc2C)n(-c2cccc(Cl)c2)n1,-3.2
Cc1ccc(S(=O)(=O)N(C)C)cc1NC(=S)NC(=O)C12CC3CC(CC(C3)C1)C2,387.5*
Cc1nc(N2CCN(S(=O)(=O)c3ccccc3)CC2)c2c3c(sc2n1)CC(C)CC3 (centres undefined),0.0
CCCNc1nc(N)nc(-c2cc(Cl)ccc2OC)n1,0.0
Cc1ccc(/C(O)=C2/C(=O)C(=O)N(CCN3CCOCC3)C2c2ccccn2)cc1 (centres undefined),850.0*
COc1ccc(CNC(=O)COC(=O)CCc2c[nH]c3ccccc23)cc1,0.0
O=C(NCCN1CCCCCC1)c1ccc(N2CCCC2=O)cc1,-8.6
C/C(N)=C(/C#N)C(=O)CSc1nc2ccccc2n1CC(C)C,0.0
CCc1cccc(CC)c1NC(=S)NCC(c1cccnc1)N1CCOCC1 (centres undefined),5.9
Nc1nc(SCc2ccccc2Cl)ns1,176.9
O=C(Cn1cc(C(=O)c2ccco2)c2ccccc21)NCc1ccco1,97.3*
CCCOc1cccc(NC(=O)OC2CCN(C)CC2)c1,-7.7
CCC(NC(=O)COc1ccc([N+](=O)[O-])cc1)c1ccccc1 (centres undefined),-66.7
O=C(O)CCn1nnc(-c2cccs2)n1,0.0
